Activity and Ratio data for 2 compounds are collected here from ChEMBL document CHEMBL4732262, “Identification of two novel thiophene analogues as inducers of autophagy mediated cell death in breast cancer cells” (Bioorg Med Chem, 2021).

Experiment [1] relates to MCF7. The experiment in a line: Induction of apoptosis in human MCF7 cells assessed as early apoptotic cells at 2.5 uM after 24 hrs by annexin V-FITC/Propidium iodide staining based flow cytometric analysis (reference value: 3.94%). The experiment is classed as functional. On the technique in general: A flow cytometer gives signals particle by particle.
The test system of experiment [2] is MDA-MB-231. The experiment in a line: Induction of apoptosis in human MDA-MB-231 cells assessed as necrotic cells at 2.5 uM after 24 hrs by annexin V-FITC/Propidium iodide staining based flow cytometric analysis (reference value: 0.65%). The experiment is classed as functional.
For experiment [3], the system named is MDA-MB-231. The experiment in a line: Induction of apoptosis in human MDA-MB-231 cells assessed as morphological changes at 2.5 uM after up to 24 hrs by phase contrast microscopic method. The format is functional, cell-based. The settings on record: time hrs <=24. An outline of the steps:
(§1)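 ~5 × 10^4 cells in 6-well plates, either DMSO control or 2.5 µM. Morphology imaged at 0, 6, 12 and 24 h.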

Experiment [4] concerns MDA-MB-231. The experiment in a line: Induction of apoptosis in human MDA-MB-231 cells assessed as reduction in number of cells at 2.5 uM by phase contrast microscopic method. Particulars: time 6-24 hrs, TDE = time-dependent effect. The format is functional, cell-based. The method in brief: as §1
For experiment [5], the system named is MCF7. The experiment in a line: Induction of apoptosis in human MCF7cells assessed as reduction in size of cells at 2.5 uM by phase contrast microscopic method. The format is functional, cell-based. Particulars: time 6-24 hrs, TDE = time-dependent effect. The method in brief:
as §1

Experiment [6] deals with MCF7. The experiment in a line: Induction of apoptosis in human MCF7 cells assessed as increase in cell death at 2.5 uM after 24 hrs by EtBr/AO staining based fluorescence microscopic method. The experiment is classed as functional. An outline of the steps:
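~5 × 10^4 MCF7 cells on coverslips given 2.5 µM for 24 h, then PBS-washed and stained with 1:1 ethidium bromide/acridine orange (0.4 mg/ml each). Viewed by fluorescence microscopy, excitation 480 nm with a 515–530 nm barrier filter. Apoptotic, necrotic and viable cells scored from 200 cells per sample.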

Experiment [7] relates to MDA-MB-231. The experiment in a line: Induction of apoptosis in human MDA-MB-231 cells assessed as increase in cleaved PARP level at 2.5 uM after r24 hrs by Western blot analysis. The experiment is classed as functional, cell-based. Particulars: time 24.0 hrs. An outline of the steps: (§2)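 MCF7 or MDA-MB-231 cells given 2.5 µM or DMSO for 24 h, then lysed in RIPA buffer. Immunoblots probed overnight at 4 °C, followed by infrared-labelled secondary antibody for 1 h at 37 °C. Bands imaged and quantified densitometrically, with GAPDH as loading control. Representative of two independent experiments.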

Experiment [8] has as its system MCF7. The experiment in a line: Induction of apoptosis in human MCF7 cells assessed as change in Bax protein expression at 2.5 uM after 24 hrs by Western blot analysis. The experiment is classed as functional, cell-based. An outline of the steps:
as §2
A general note: A western blot detects proteins with antibodies after separation by electrophoresis.

In experiment [9] the test system is MCF7. The experiment in a line: Induction of apoptosis in human MCF7 cells assessed as change in Bak1 protein expression at 2.5 uM after 24 hrs by Western blot analysis. The experiment is classed as functional, cell-based. The method in brief: as §2
Experiment [10] has as its system MCF7. The experiment in a line: Induction of apoptotic in human MCF7 cells assessed as increase in Bim protein expression at 2.5 uM after 24 hrs by Western blot analysis. The experiment is classed as functional, cell-based. The method in brief:
as §2

Experiment [11] deals with MCF7. The experiment in a line: Induction of autophagy in human MCF7 cells assessed as increase in p62 degradation at 2.5 uM after 24 hrs by Western blot analysis. The experiment is classed as functional, cell-based. An outline of the steps: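 MCF7 cells (~5 × 10^6) left untreated (DMSO control) or exposed to 2.5 µM compound for 24 h. Lysed in RIPA buffer, probed overnight at 4 °C, then given infrared-tagged secondary antibodies for 1 h at 37 °C and imaged by infrared scanning. LC3-II/I ratio and p62 taken by densitometry with GAPDH as loading control. Two independent experiments.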

In experiment [12] the test system is MCF7. The experiment in a line: Induction of autophagy in human MCF7 cells assessed as increase in Bcl2L11 mRNA expression at 2.5 uM after 24 hrs by RT-PCR analysis. The format is functional, cell-based. An outline of the steps: (§3)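 MCF7 cells given 2.5 µM or DMSO for 24 h. Total RNA extracted with TRIzol and reverse-transcribed, then SYBR Green qPCR across 34 autophagy-regulatory genes (95 °C 10 min; 40 cycles of 95 °C 15 s and 60 °C 1 min). Relative expression by 2^-ΔΔCt against housekeeping genes and DMSO control, shown as log2. Two independent experiments.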

The test system of experiment [13] is MCF7. The experiment in a line: Induction of autophagy in human MCF7 cells assessed as increase in ATG16L1 mRNA expression at 2.5 uM after 24 hrs by RT-PCR analysis. The format is functional, cell-based. An outline of the steps:
as §3

For experiment [14], the system named is MCF7. The experiment in a line: Induction of autophagy in human MCF7 cells assessed as increase in GABARAP mRNA expression at 2.5 uM after 24 hrs by RT-PCR analysis. The experiment is classed as functional, cell-based. An outline of the steps:
as §3

Experiment [15] relates to MCF7. The experiment in a line: Induction of autophagy in human MCF7 cells assessed as increase in PIK3CG mRNA expression at 2.5 uM after 24 hrs by RT-PCR analysis. The experiment is classed as functional, cell-based. An outline of the steps: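 Total RNA was taken with TRIzol from MCF7 cells treated 24 h with 2.5 µM compound or DMSO, then reverse transcribed. SYBR Green qPCR ran 40 cycles of 95 °C 15 s / 60 °C 1 min. Relative expression was calculated by 2^-ΔΔCt against DMSO-treated cells, normalized to housekeeping genes (GAPDH, B2M and others). Samples run in duplicate, two independent experiments, values averaged.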

Experiment [16] deals with MCF7. The experiment in a line: Induction of autophagy in human MCF7 cells assessed as increase in LC3-2 conversion level at 2.5 uM after 24 hrs in presence of chloroquine by Western blot analysis. The experiment is classed as functional, cell-based. An outline of the steps:
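MCF7 cells given 2.5 µM alone or combined with 50 µM chloroquine for 24 h. Western blot for cleaved PARP, p62 and LC3, with GAPDH as loading control. LC3-II/I ratio by densitometry. At least two independent experiments.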

Experiment [17] relates to MCF7. The experiment in a line: Induction of autophagy in human MCF7 cells expressing GFP-LC3 assessed as distinct puncta pattern at 2.5 uM after 24 hrs by live-cell confocal microscopic analysis. The experiment is classed as functional, cell-based. An outline of the steps:
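MCF7 cells (~1 × 10^6) at 70% confluency on glass-bottom dishes were transiently transfected with GFP-LC3 (Lipofectamine 3000). 24 h later they received 2.5 µM compound or DMSO for another 24 h. Nuclei were stained with Hoechst 33342 and lysosomes with LysoTracker Red DND-99, then imaged by live-cell confocal microscopy. LC3 puncta were counted in at least 10 cells from 3 fields. Two independent experiments.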

Experiment [18] has as its system MDA-MB-231. The experiment in a line: Cytotoxicity against human MDA-MB-231 cells assessed as reduction in cell viability at 25 to 100 uM after 24 hrs in presence of chloroquine by MTT assay. The format is functional, cell-based. The settings on record: dose 25-100 µM. The method in brief:
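~0.5 × 10^5 cells per well in six-well plates given 2.5 µM test agent together with chloroquine at 25, 50 or 100 µM, 24 h at 37 °C in humidified CO2. Viability read by MTT. Duplicate assays from two independent experiments, shown with SD.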
In general terms: Tetrazolium assays rely on reduction of a dye to a coloured formazan, in cell work by metabolically active cells.

Experiment [19] relates to MCF7. The experiment in a line: Induction of autophagy in human MCF7 cells assessed as LC3-2 to LC3-1 protein ratio at 2.5 uM after 24 hrs by Western blot analysis (reference value: 0.22 to 0.8). The format is functional.
The subject of experiment [20] is MCF7. The experiment in a line: Induction of autophagy in human MCF7 cells assessed as LC3-2 to LC3-1 protein ratio at 5 uM after 24 hrs by Western blot analysis (reference value: 0.22 to 0.8). The experiment is classed as functional.
Experiment [21] concerns MCF7. The experiment in a line: Induction of autophagy in human MCF7 cells assessed as LC3-2 to LC3-1 protein ratio at 2.5 uM after 24 hrs in presence of chloroquine by Western blot analysis (reference value: 0.52 to 0.65).

The source made the active and inactive calls. The calls are words filed in the database; no cut-off is given here.

Take `O=C1C(=O)c2ccsc2-c2ccccc21`: the Activity in the experiment on MCF7 [1] is 17.9%; in the experiment on MDA-MB-231 [2] it was 43.5%; with MDA-MB-231 [4], “Tde”; in the experiment on MCF7 [5], “Tde”. In addition, the outcome in the experiment with MDA-MB-231 [3], with MCF7 [6], in the experiment on MDA-MB-231 [7], in the experiment on MCF7 [10], in the experiment on MCF7 [11] and in the experiment with MCF7 [12] was Active. Further, the result with MCF7 [13], with MCF7 [14], with MCF7 [15] and in the experiment with MCF7 [17] was Active. The outcome in the experiment with MCF7 [8], with MCF7 [9], in the experiment on MCF7 [16] and in the experiment on MDA-MB-231 [18] was inactive. The Ratio came out at 16.3 with MCF7 [19], 34.1 in the experiment with MCF7 [20] and 0.92 with MCF7 [21].
On to `O=C1C(=O)c2sccc2-c2ccccc21`, for which the Activity was 31.4% in the experiment with MCF7 [1], 26.8% in the experiment on MDA-MB-231 [2], “Tde” in the experiment with MDA-MB-231 [4] and “Tde” in the experiment on MCF7 [5]. Besides, the result in the experiment on MDA-MB-231 [3], with MCF7 [6], with MDA-MB-231 [7], with MCF7 [10], with MCF7 [11] and in the experiment with MCF7 [12] was Active. Also, the result in the experiment on MCF7 [13], in the experiment on MCF7 [14], in the experiment on MCF7 [15] and in the experiment on MCF7 [17] was Active. The result with MCF7 [8], in the experiment with MCF7 [9], in the experiment on MCF7 [16] and in the experiment on MDA-MB-231 [18] was inactive. The figures for the Ratio with MCF7 [19], in the experiment with MCF7 [20] and with MCF7 [21] were 7.14, 11.4 and 1.1, respectively.
